Test system: U2OS
Experiment: Multiplex assay against U2OS
Assay type: toxicity, cell-based
Details: human
Summary of the method: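 Per cents of healthy-nucleus cells form the tubulin, mitochondrial-mass and membrane-permeability phenotype values. Live cells were stained at seeding with Hoechst33342, BioTracker Green Microtubule Cytoskeleton Dye, MitoTracker Red and Annexin V Alexa Fluor 680. After compound addition they were imaged on a CQ1 microscope at 37°C and 5% CO2, and CellPathfinder machine-learning gating split them into Hoechst high-intensity objects or normal cells, normal cells into healthy, pyknosed or fragmented nuclei, and pyknosed cells into mitotic or apoptotic.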

[1] = 12 h, 1 µM, compound concentration 1 uM, replicate 1
[2] = 12 h, 1 µM, compound concentration 1 uM, replicate 2
[3] = 12 h, 10 µM, compound concentration 10 uM, replicate 1
[4] = 12 h, 10 µM, compound concentration 10 uM, replicate 2
[5] = 24 h, 1 µM, compound concentration 1 uM, replicate 1
[6] = 24 h, 1 µM, compound concentration 1 uM, replicate 2
[7] = 24 h, 10 µM, compound concentration 10 uM, replicate 1
[8] = 24 h, 10 µM, compound concentration 10 uM, replicate 2
[9] = 48 h, 1 µM, compound concentration 1 uM, replicate 1
[10] = 48 h, 1 µM, compound concentration 1 uM, replicate 2
[11] = 48 h, 10 µM, compound concentration 10 uM, replicate 1
[12] = 48 h, 10 µM, compound concentration 10 uM, replicate 2

SMILES: CSc1nc(NC2CCCC2)c([N+](=O)[O-])c(NC2CCCC2)n1 [GS-39783]
- Population Apoptotic (%) [1]: 82%
- Population Fragmented Nuclei (%) [1]: 25%
- Population Healthy Nuclei (%) [1]: 66%
- Population Hoechst High Intensity Objects (%) [1]: 2%
- Population Membrane Permeable-Phenotype (%) [1]: 4%
- Population Mitochondria Different-Phenotype (%) [1]: 3%
- Population Mitotic Cells (%) [1]: 17%
- Population Normal (%) [1]: 97%
- Population Pyknosed Nuclei (%) [1]: 8%
- Population Tubulin-Different-Phenotype (%) [1]: 1%
- Total Cell Count [1]: 209
- Population Apoptotic (%) [2]: 80%
- Population Fragmented Nuclei (%) [2]: 18%
- Population Healthy Nuclei (%) [2]: 76%
- Population Hoechst High Intensity Objects (%) [2]: 3%
- Population Mitochondria Different-Phenotype (%) [2]: 0%
- Population Mitotic Cells (%) [2]: 20%
- Population Normal (%) [2]: 96%
- Population Pyknosed Nuclei (%) [2]: 5%
- Total Cell Count [2]: 96
- Population Apoptotic (%) [3]: 88%
- Population Fragmented Nuclei (%) [3]: 30%
- Population Healthy Nuclei (%) [3]: 63%
- Population Hoechst High Intensity Objects (%) [3]: 3%
- Population Membrane Permeable-Phenotype (%) [3]: 9%
- Population Mitochondria Different-Phenotype (%) [3]: 5%
- Population Mitotic Cells (%) [3]: 11%
- Population Normal (%) [3]: 96%
- Population Pyknosed Nuclei (%) [3]: 5%
- Population Tubulin-Different-Phenotype (%) [3]: 4%
- Total Cell Count [3]: 322
- Population Apoptotic (%) [4]: 100%
- Population Fragmented Nuclei (%) [4]: 19%
- Population Healthy Nuclei (%) [4]: 75%
- Population Hoechst High Intensity Objects (%) [4]: 1%
- Population Mitochondria Different-Phenotype (%) [4]: 0%
- Population Mitotic Cells (%) [4]: 0%
- Population Normal (%) [4]: 98%
- Population Pyknosed Nuclei (%) [4]: 4%
- Population Tubulin-Different-Phenotype (%) [4]: 6%
- Total Cell Count [4]: 145
- Population Apoptotic (%) [5]: 87%
- Population Fragmented Nuclei (%) [5]: 22%
- Population Healthy Nuclei (%) [5]: 64%
- Population Hoechst High Intensity Objects (%) [5]: 2%
- Population Membrane Permeable-Phenotype (%) [5]: 2%
- Population Mitochondria Different-Phenotype (%) [5]: 1%
- Population Mitotic Cells (%) [5]: 12%
- Population Normal (%) [5]: 97%
- Population Pyknosed Nuclei (%) [5]: 12%
- Population Tubulin-Different-Phenotype (%) [5]: 1%
- Total Cell Count [5]: 269
- Population Apoptotic (%) [6]: 84%
- Population Fragmented Nuclei (%) [6]: 20%
- Population Healthy Nuclei (%) [6]: 68%
- Population Hoechst High Intensity Objects (%) [6]: 1%
- Population Membrane Permeable-Phenotype (%) [6]: 1%
- Population Mitotic Cells (%) [6]: 15%
- Population Normal (%) [6]: 98%
- Population Pyknosed Nuclei (%) [6]: 11%
- Population Tubulin-Different-Phenotype (%) [6]: 0%
- Total Cell Count [6]: 119
- Population Apoptotic (%) [7]: 85%
- Population Fragmented Nuclei (%) [7]: 26%
- Population Healthy Nuclei (%) [7]: 66%
- Population Hoechst High Intensity Objects (%) [7]: 2%
- Population Membrane Permeable-Phenotype (%) [7]: 6%
- Population Mitochondria Different-Phenotype (%) [7]: 6%
- Population Mitotic Cells (%) [7]: 14%
- Population Normal (%) [7]: 97%
- Population Pyknosed Nuclei (%) [7]: 6%
- Population Tubulin-Different-Phenotype (%) [7]: 4%
- Total Cell Count [7]: 341
- Population Apoptotic (%) [8]: 88%
- Population Fragmented Nuclei (%) [8]: 18%
- Population Healthy Nuclei (%) [8]: 75%
- Population Hoechst High Intensity Objects (%) [8]: 3%
- Population Membrane Permeable-Phenotype (%) [8]: 9%
- Population Mitochondria Different-Phenotype (%) [8]: 2%
- Population Mitotic Cells (%) [8]: 11%
- Population Normal (%) [8]: 96%
- Population Pyknosed Nuclei (%) [8]: 5%
- Population Tubulin-Different-Phenotype (%) [8]: 5%
- Total Cell Count [8]: 164
- Population Apoptotic (%) [9]: 88%
- Population Fragmented Nuclei (%) [9]: 18%
- Population Healthy Nuclei (%) [9]: 70%
- Population Hoechst High Intensity Objects (%) [9]: 1%
- Population Membrane Permeable-Phenotype (%) [9]: 3%
- Population Mitochondria Different-Phenotype (%) [9]: 1%
- Population Mitotic Cells (%) [9]: 11%
- Population Normal (%) [9]: 98%
- Population Pyknosed Nuclei (%) [9]: 11%
- Population Tubulin-Different-Phenotype (%) [9]: 1%
- Total Cell Count [9]: 382
- Population Apoptotic (%) [10]: 92%
- Population Fragmented Nuclei (%) [10]: 21%
- Population Healthy Nuclei (%) [10]: 71%
- Population Hoechst High Intensity Objects (%) [10]: 0%
- Population Mitotic Cells (%) [10]: 7%
- Population Normal (%) [10]: 100%
- Population Pyknosed Nuclei (%) [10]: 7%
- Population Tubulin-Different-Phenotype (%) [10]: 3%
- Total Cell Count [10]: 185
- Population Apoptotic (%) [11]: 89%
- Population Fragmented Nuclei (%) [11]: 23%
- Population Healthy Nuclei (%) [11]: 67%
- Population Hoechst High Intensity Objects (%) [11]: 2%
- Population Membrane Permeable-Phenotype (%) [11]: 5%
- Population Mitochondria Different-Phenotype (%) [11]: 1%
- Population Mitotic Cells (%) [11]: 10%
- Population Normal (%) [11]: 97%
- Population Pyknosed Nuclei (%) [11]: 8%
- Population Tubulin-Different-Phenotype (%) [11]: 2%
- Total Cell Count [11]: 462
- Population Apoptotic (%) [12]: 85%
- Population Fragmented Nuclei (%) [12]: 12%
- Population Healthy Nuclei (%) [12]: 81%
- Population Hoechst High Intensity Objects (%) [12]: 0%
- Population Membrane Permeable-Phenotype (%) [12]: 4%
- Population Mitochondria Different-Phenotype (%) [12]: 3%
- Population Mitotic Cells (%) [12]: 14%
- Population Normal (%) [12]: 99%
- Population Pyknosed Nuclei (%) [12]: 6%
- Population Tubulin-Different-Phenotype (%) [12]: 3%
- Total Cell Count [12]: 231

SMILES: CC(C)(C)c1ccc(CSc2cnn(C(C)(C)C)c(=O)c2Cl)cc1 [PYRIDABEN]
- Population Apoptotic (%) [1]: 79%
- Population Fragmented Nuclei (%) [1]: 28%
- Population Healthy Nuclei (%) [1]: 61%
- Population Hoechst High Intensity Objects (%) [1]: 3%
- Population Membrane Permeable-Phenotype (%) [1]: 3%
- Population Mitochondria Different-Phenotype (%) [1]: 1%
- Population Mitotic Cells (%) [1]: 20%
- Population Normal (%) [1]: 97%
- Population Pyknosed Nuclei (%) [1]: 9%
- Population Tubulin-Different-Phenotype (%) [1]: 2%
- Total Cell Count [1]: 267
- Population Apoptotic (%) [2]: 63%
- Population Fragmented Nuclei (%) [2]: 11%
- Population Healthy Nuclei (%) [2]: 81%
- Population Hoechst High Intensity Objects (%) [2]: 0%
- Population Membrane Permeable-Phenotype (%) [2]: 4%
- Population Mitotic Cells (%) [2]: 36%
- Population Normal (%) [2]: 99%
- Population Pyknosed Nuclei (%) [2]: 7%
- Population Tubulin-Different-Phenotype (%) [2]: 3%
- Total Cell Count [2]: 152
- Population Apoptotic (%) [3]: 83%
- Population Fragmented Nuclei (%) [3]: 28%
- Population Healthy Nuclei (%) [3]: 57%
- Population Hoechst High Intensity Objects (%) [3]: 1%
- Population Membrane Permeable-Phenotype (%) [3]: 5%
- Population Mitochondria Different-Phenotype (%) [3]: 5%
- Population Mitotic Cells (%) [3]: 16%
- Population Normal (%) [3]: 98%
- Population Pyknosed Nuclei (%) [3]: 14%
- Population Tubulin-Different-Phenotype (%) [3]: 3%
- Total Cell Count [3]: 209
- Population Apoptotic (%) [4]: 87%
- Population Fragmented Nuclei (%) [4]: 15%
- Population Healthy Nuclei (%) [4]: 73%
- Population Hoechst High Intensity Objects (%) [4]: 0%
- Population Mitochondria Different-Phenotype (%) [4]: 2%
- Population Mitotic Cells (%) [4]: 12%
- Population Normal (%) [4]: 100%
- Population Pyknosed Nuclei (%) [4]: 11%
- Population Tubulin-Different-Phenotype (%) [4]: 2%
- Total Cell Count [4]: 141
- Population Apoptotic (%) [5]: 83%
- Population Fragmented Nuclei (%) [5]: 28%
- Population Healthy Nuclei (%) [5]: 58%
- Population Hoechst High Intensity Objects (%) [5]: 1%
- Population Membrane Permeable-Phenotype (%) [5]: 4%
- Population Mitochondria Different-Phenotype (%) [5]: 1%
- Population Mitotic Cells (%) [5]: 16%
- Population Normal (%) [5]: 98%
- Population Pyknosed Nuclei (%) [5]: 13%
- Population Tubulin-Different-Phenotype (%) [5]: 1%
- Total Cell Count [5]: 286
- Population Apoptotic (%) [6]: 100%
- Population Fragmented Nuclei (%) [6]: 19%
- Population Healthy Nuclei (%) [6]: 75%
- Population Hoechst High Intensity Objects (%) [6]: 2%
- Population Membrane Permeable-Phenotype (%) [6]: 3%
- Population Mitotic Cells (%) [6]: 0%
- Population Normal (%) [6]: 97%
- Population Pyknosed Nuclei (%) [6]: 5%
- Total Cell Count [6]: 186
- Population Apoptotic (%) [7]: 80%
- Population Fragmented Nuclei (%) [7]: 22%
- Population Healthy Nuclei (%) [7]: 61%
- Population Hoechst High Intensity Objects (%) [7]: 2%
- Population Membrane Permeable-Phenotype (%) [7]: 8%
- Population Mitochondria Different-Phenotype (%) [7]: 3%
- Population Mitotic Cells (%) [7]: 19%
- Population Normal (%) [7]: 97%
- Population Pyknosed Nuclei (%) [7]: 15%
- Population Tubulin-Different-Phenotype (%) [7]: 6%
- Total Cell Count [7]: 234
- Population Fragmented Nuclei (%) [8]: 19%
- Population Healthy Nuclei (%) [8]: 68%
- Population Hoechst High Intensity Objects (%) [8]: 1%
- Population Membrane Permeable-Phenotype (%) [8]: 6%
- Population Mitochondria Different-Phenotype (%) [8]: 1%
- Population Mitotic Cells (%) [8]: 20%
- Population Normal (%) [8]: 98%
- Population Pyknosed Nuclei (%) [8]: 12%
- Population Tubulin-Different-Phenotype (%) [8]: 2%
- Total Cell Count [8]: 167
- Population Apoptotic (%) [9]: 76%
- Population Fragmented Nuclei (%) [9]: 26%
- Population Healthy Nuclei (%) [9]: 63%
- Population Hoechst High Intensity Objects (%) [9]: 3%
- Population Membrane Permeable-Phenotype (%) [9]: 6%
- Population Mitochondria Different-Phenotype (%) [9]: 3%
- Population Mitotic Cells (%) [9]: 23%
- Population Normal (%) [9]: 96%
- Population Pyknosed Nuclei (%) [9]: 9%
- Population Tubulin-Different-Phenotype (%) [9]: 3%
- Total Cell Count [9]: 361
- Population Apoptotic (%) [10]: 84%
- Population Fragmented Nuclei (%) [10]: 19%
- Population Healthy Nuclei (%) [10]: 70%
- Population Hoechst High Intensity Objects (%) [10]: 6%
- Population Membrane Permeable-Phenotype (%) [10]: 5%
- Population Mitotic Cells (%) [10]: 15%
- Population Normal (%) [10]: 93%
- Population Tubulin-Different-Phenotype (%) [10]: 2%
- Total Cell Count [10]: 212
- Population Apoptotic (%) [11]: 90%
- Population Fragmented Nuclei (%) [11]: 20%
- Population Healthy Nuclei (%) [11]: 64%
- Population Hoechst High Intensity Objects (%) [11]: 4%
- Population Membrane Permeable-Phenotype (%) [11]: 9%
- Population Mitochondria Different-Phenotype (%) [11]: 4%
- Population Mitotic Cells (%) [11]: 10%
- Population Normal (%) [11]: 95%
- Population Pyknosed Nuclei (%) [11]: 14%
- Population Tubulin-Different-Phenotype (%) [11]: 6%
- Total Cell Count [11]: 280
- Population Apoptotic (%) [12]: 95%
- Population Fragmented Nuclei (%) [12]: 16%
- Population Healthy Nuclei (%) [12]: 70%
- Population Hoechst High Intensity Objects (%) [12]: 3%
- Population Membrane Permeable-Phenotype (%) [12]: 5%
- Population Mitochondria Different-Phenotype (%) [12]: 6%
- Population Mitotic Cells (%) [12]: 4%
- Population Normal (%) [12]: 96%
- Population Pyknosed Nuclei (%) [12]: 13%
- Population Tubulin-Different-Phenotype (%) [12]: 4%
- Total Cell Count [12]: 191

Source: ChEMBL document CHEMBL5058577, “EUbOPEN Chemogenomics Library 2 (Multiplex)” (2022)
